Data from ChEMBL document CHEMBL3817785, “Synthetic sulfoglycolipids targeting the serine-threonine protein kinase Akt” (Bioorg Med Chem, 2016).
Blank lines part the entries; values can stand above or below the compound they belong to. Calls of active or inactive are those of the source. The calls are words filed in the database; no cut-off is given here.

How the values were obtained:
[1] = biological target: T1, RAC-alpha serine/threonine-protein kinase (Homo sapiens, UniProt P31749); experiment: Inhibition of human Akt1 PH domain using AKTide-2T as substrate by ELISA
How it was run: (§1)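 Kit ELISA: wells precoated with AKTide-2T; constitutively active human Akt1 (25 m units/well) plus compound in kinase buffer (100 µM final, or 1–250 µM for concentration-response), Mg2+/ATP added. Phospho-substrate detected by HRP anti-phospho-AKTide-2T antibody with TMB, A450.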

[2] = biological target: T1, RAC-alpha serine/threonine-protein kinase; experiment: Inhibition of human Akt1 PH domain using AKTide-2T as substrate at 100 uM by ELISA; how it was run: as §1
TPC1 [3] = experiment: Antiproliferative activity against human TPC1 cells harboring RET/PTC-1 rearrangement assessed as cell growth inhibition after 72 hrs by coulter counter method; format: functional, cell-based
How it was run: (§2)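 Cells seeded in complete medium in 12-well plates: Nim-1 at 5000 cells/cm² and TPC-1 at 3000 cells/cm², both in DMEM + 10% FBS; K1 at 4000 cells/cm² in DMEM:Ham's F12:MCDB 105 (2:1:1) + 20% serum; 37 °C, 5% CO2. Next day, exposed to increasing concentrations or DMSO (0.5% final) for 72 h. Cells trypsinized and Coulter-counted; survival as % of untreated, duplicates; IC50 = 50% growth inhibition.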

Homo sapiens = organism: Homo sapiens; experiment: (§3) Antiproliferative activity against PTEN-deficient human Nim1 cells expressing BRAF V600E mutant assessed as cell growth inhibition after 72 hrs by coulter counter method; format: functional; how it was run: as §2
IGROV-1 = experiment: (§4) Antiproliferative activity against human IGROV1 cells assessed as cell growth inhibition after 24 hrs by coulter counter method; format: functional, cell-based
How it was run: (§5)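 Seeded at 5000 cells/cm² in complete RPMI (10% serum), 37 °C, 5% CO2; next day serum-starved and drug-treated for 24 h, then complete medium restored for a further 48 h. Cells trypsinized and counted by Coulter counter 72 h after treatment start; survival vs untreated; IC50 = concentration inhibiting proliferation by 50%; duplicates, two independent experiments, mean ± SEM.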

K1 [4] = experiment: (§6) Antiproliferative activity against human K1 cells expressing BRAF V600E/PI3K E542K mutants assessed as cell growth inhibition after 72 hrs by coulter counter method; format: functional, cell-based; how it was run: as §2
[5] = biological target: RAC-alpha serine/threonine-protein kinase (Mus musculus) (UniProt P31750); experiment: Inhibition of serum-stimulated Akt phosphorylation in mouse NIH/3T3-K-RAS cells at 100 uM pretreated for 1 hr followed by serum addition for 30 mins by Western blot analysis; format: cell-based
How it was run: (§7)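 K-ras-transformed NIH 3T3 cells (DMEM, 10% NBCS, 37 °C) plated at 3 x 10⁵ cells/mL, starved 16 h in 0.5% serum, pretreated 1 h with compound at 100 µM or DMSO, then stimulated with 10% serum for 30 min. Lysates (15 µg) on 8% SDS-PAGE, probed for phospho-Akt Ser473, reprobed for total Akt, actin loading control; ECL; densitometry from three experiments.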

[6] = biological target: RAC-alpha serine/threonine-protein kinase (Mus musculus) (UniProt P31750); experiment: Inhibition of Akt phosphorylation in mouse NIH/3T3-K-RAS cells at 100 uM pretreated for 1 hr by Western blot analysis; format: cell-based; how it was run: as §7
[7] = biological target: T1, RAC-alpha serine/threonine-protein kinase; conditions: 1 uM
[8] = biological target: T1, RAC-alpha serine/threonine-protein kinase; experiment: Inhibition of Akt in human IGROV1 cells assessed as reduction in GSK3beta phosphorylation at Ser9 at 3 uM after 24 hrs by Western blot analysis; format: cell-based; conditions: IGROV-1
How it was run: (§8)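 Seeded in complete RPMI; 24 h later serum-starved and exposed to drug or vehicle for 24 h; total protein extracted and immunoblotted for serine-phosphorylated GSK-3α, GSK-3β and BAD.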

K1 [9] = experiment: Cytotoxicity against human K1 cells expressing BRAF V600E/PI3K E542K mutants assessed as vacuolated and granulated cytoplasm at 50 uM after 72 hrs by coulter counter method; format: functional, cell-based
[10] = biological target: T1, RAC-alpha serine/threonine-protein kinase; experiment: Inhibition of Akt in human IGROV1 cells assessed as reduction in BAD phosphorylation at Ser136 at 3 uM after 24 hrs by Western blot analysis; format: cell-based; conditions: IGROV-1; how it was run: as §8
[11] = as §4; format: functional, cell-based; conditions: IGROV-1, 24 h; how it was run: as §5
TPC1 [12] = experiment: Antiproliferative activity against human TPC1 cells harboring RET/PTC-1 rearrangement assessed as cell growth inhibition at 50 uM after 72 hrs by coulter counter method relative to control; format: functional; conditions: TPC1, 72 h, read-out: GI
How it was run: (§9)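 Cells plated in complete medium (TPC-1 3000 cells/cm², DMEM + 10% FBS; K1 4000 cells/cm², DMEM:Ham's F12:MCDB 105 2:1:1 + 20% serum), 37 °C, 5% CO2. Next day exposed to drug or DMSO (0.5% final) for 72 h; trypsinized, Coulter counted; % survival vs untreated; duplicates, two independent experiments, mean ± SEM; Student's two-tailed t test.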

[13] = biological target: T1, RAC-alpha serine/threonine-protein kinase; experiment: Inhibition of Akt in human IGROV1 cells assessed as reduction in GSK3alpha phosphorylation at Ser21 at 3 uM after 24 hrs by Western blot analysis; format: cell-based; conditions: IGROV-1; how it was run: as §8
[14] = Antiproliferative activity against human K1 cells expressing BRAF V600E/PI3K E542K mutants assessed as cell growth inhibition at 50 uM after 72 hrs by coulter counter method relative to control; format: functional; conditions: K1, 72 h, read-out: GI; how it was run: as §9
[15] = as §3; format: functional; how it was run: as §2
[16] = as §6; format: functional, cell-based; conditions: K1, 72 h; how it was run: as §2
[17] = biological target: T1, RAC-alpha serine/threonine-protein kinase; conditions: IGROV-1, 3 to 10 uM
[18] = biological target: T1, RAC-alpha serine/threonine-protein kinase; conditions: IGROV-1, 3 to 10 uM; remark: listed apart in the source
[19] = biological target: T1, RAC-alpha serine/threonine-protein kinase; conditions: IGROV-1, 3 to 10 uM; remark: listed apart in the source

RAC-alpha serine/threonine-protein kinase (Mus musculus), sequence (P31750 whole entry): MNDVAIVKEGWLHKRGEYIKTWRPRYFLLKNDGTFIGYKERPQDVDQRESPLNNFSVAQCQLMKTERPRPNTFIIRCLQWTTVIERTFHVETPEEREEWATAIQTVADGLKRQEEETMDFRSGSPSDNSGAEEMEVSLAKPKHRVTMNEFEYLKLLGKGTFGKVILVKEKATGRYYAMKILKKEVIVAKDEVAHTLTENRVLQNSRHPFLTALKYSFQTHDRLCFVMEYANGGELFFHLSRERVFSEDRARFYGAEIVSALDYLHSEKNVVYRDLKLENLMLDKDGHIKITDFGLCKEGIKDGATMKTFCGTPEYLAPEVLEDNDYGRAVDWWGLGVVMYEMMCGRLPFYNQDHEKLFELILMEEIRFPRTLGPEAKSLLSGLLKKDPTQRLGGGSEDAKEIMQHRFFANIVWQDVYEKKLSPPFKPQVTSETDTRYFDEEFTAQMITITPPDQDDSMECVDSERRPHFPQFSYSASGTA
T1 sequence (P31749 whole entry, the tested form may be a part): as the sequence (P31750 whole entry) above, with N2S, S50A, A100T, R112K, T117E, T389K, N410G, D415H counted along it

Structure (SMILES): CCCCCCCCCCCCCCCCCCOP(=O)([O-])OC1CC[N+](C)(C)CC1 [PERIFOSINE]
IC50 [1]: 43.3 µM

Structure (SMILES): CCCCCCCCO[C@@H]1O[C@H](CN)[C@@H](O)[C@H](O)[C@H]1O
inhibition [2]: 6%
growth inhibition (GI) (TPC1 [3]): inactive
growth inhibition (GI) (Homo sapiens): inactive
growth inhibition (GI) (IGROV-1): inactive
growth inhibition (GI) (K1 [4]): inactive
inhibition [5]: inactive
inhibition [6]: inactive

Structure (SMILES): CN[C@@H]1C[C@H]2O[C@@](C)([C@@H]1OC)n1c3ccccc3c3c4c(c5c6ccccc6n2c5c31)C(=O)NC4
inhibition [7]: Active

Structure (SMILES): CCCCCCCCCCCCCCCCCC(=O)OCC(CO)O[C@@H]1O[C@H](CS(=O)(=O)O)[C@@H](O)[C@H](O)[C@H]1O (some centres not stated)
inhibition [8]: Active
Activity (K1 [9]): Active
inhibition [2]: 86%
inhibition [10]: Active
growth inhibition (GI) (TPC1 [3]): Dose-dependent effect
growth inhibition (GI) (Homo sapiens): Dose-dependent effect
IC50 [11]: 2000 nM
growth inhibition (GI) (K1 [4]): Dose-dependent effect
inhibition of growth at 50 µM (TPC1 [12]): 30%
inhibition [5]: 40%
inhibition [6]: Active
IC50 [1]: 31.3 µM
inhibition [1]: Dose-dependent effect
inhibition [13]: Active
inhibition of growth at 50 µM [14]: 30%

Structure (SMILES): O=c1[nH]c2ccccc2n1C1CCN(Cc2ccc(-c3nc4cc5nc[nH]c5cc4nc3-c3ccccc3)cc2)CC1
IC50 (TPC1 [3]; TPC1, 72 h): 11 µM
IC50 [15]: 3000 nM
IC50 [11]: 300 nM
IC50 [16]: 10 µM

Structure (SMILES): O=c1[nH]c2ccccc2n1C1CCN(Cc2ccc(-c3nc4cc5[nH]cnc5cc4nc3-c3ccccc3)cc2)CC1
inhibition [2]: 89%
inhibition [17]: Active
inhibition [18]: Active
inhibition [19]: Active

Structure (SMILES): CCCCCCCCO[C@@H]1O[C@H](CS(=O)(=O)O)[C@@H](O)[C@H](O)[C@H]1O
inhibition [2]: 14%
growth inhibition (GI) (TPC1 [3]): inactive
growth inhibition (GI) (Homo sapiens): inactive
growth inhibition (GI) (IGROV-1): inactive
growth inhibition (GI) (K1 [4]): inactive
inhibition [5]: inactive
inhibition [6]: inactive

Further lines, results first:

inhibition [2]: 13%
Structure (SMILES): O=S(=O)(O)C[C@H]1O[C@@H](OC(CO)CO)[C@H](O)[C@@H](O)[C@@H]1O

inhibition [2]: 28%
Structure (SMILES): CO[C@@H]1O[C@H](CS(=O)(=O)O)[C@@H](O)[C@H](O)[C@H]1O

inhibition [2]: inactive
Structure (SMILES): CCCCCCCCCCCCOS(=O)(=O)[O-].[Na+]

inhibition [2]: 7%
Structure (SMILES): CCCCCCCCCCCC(=O)OCC(COC(=O)CCCCCCCCCCC)O[C@@H]1O[C@H](CO)[C@@H](O)[C@H](O)[C@H]1O

inhibition [2]: 13%
Structure (SMILES): CCCCCC(=O)OCC(COC(=O)CCCCC)O[C@@H]1O[C@H](CS(=O)(=O)O)[C@@H](O)[C@H](O)[C@H]1O

inhibition [2]: 77%
Structure (SMILES): CCCCCCCCCCCC(=O)OCC(COC(=O)CCCCCCCCCCC)O[C@@H]1O[C@H](CS(=O)(=O)O)[C@@H](O)[C@H](O)[C@H]1O

inhibition [2]: 18%
Structure (SMILES): CCCCCC(=O)OCC(CO)O[C@@H]1O[C@H](CS(=O)(=O)O)[C@@H](O)[C@H](O)[C@H]1O (some centres not stated)

inhibition [2]: 31%
Structure (SMILES): CCCCCCCCCCCC(=O)OCC(CO)O[C@@H]1O[C@H](CS(=O)(=O)O)[C@@H](O)[C@H](O)[C@H]1O (some centres not stated)
